Calls of active or inactive are those of the source.

These results are taken from ChEMBL document CHEMBL3526018, “Metabolites of PPI-2458, a selective, irreversible inhibitor of methionine aminopeptidase-2: structure determination and in vivo activity” (Drug Metab Dispos, 2013).

For series [1], the system named is CYP3A5 (Homo sapiens). Kind of series: Ratio of Vmax to Km for human recombinant CYP3A5 assessed as ((3R,4S,5S,6R)-4-((2R,3R)-3-((E)-4-hydroxy-3-methylbut-2-en-1-yl)-2-methyloxiran-2-yl)-5-methoxy-1-oxaspiro[2.5]octan-6-yl((R)-1-amino-3-methyl-1-oxobutan-2-yl)carbamate) formation. Particulars: recombinant enzyme.
The subject of series [2] is Liver microsome. Nature of the series: Metabolic stability in dog liver microsomes assessed as retention time of ((3R,4S,5S,6R)-4-((2R,3R)-3-(((S)-3,3-dimethyloxiran-2-yl)methyl)-2-methyloxiran-2-yl)-5-methoxy-1-oxaspiro[2.5]octan-6-yl ((R)-1-amino-3-methyl-1-oxobutan-2-yl)carbamate) at 5 mM by LC/MS analysis. The class given is ADME, Canis lupus familiaris. Particulars: 5000 µM. (In general: Liver microsomes are a subcellular fraction often used to study metabolism.)

The subject of series [3] is CYP3A5 (Homo sapiens). Nature of the series: Activity of human recombinant CYP3A5 assessed as ((3R,4S,5S,6R)-4-((2R,3R)-3-((E)-4-hydroxy-3-methylbut-2-en-1-yl)-2-methyloxiran-2-yl)-5-methoxy-1-oxaspiro[2.5]octan-6-yl((R)-1-amino-3-methyl-1-oxobutan-2-yl)carbamate) formation. Particulars: recombinant enzyme.
In series [4] the test system is Liver. Nature of the series: Metabolic stability in mouse liver microsomes assessed as retention time of ((3R,4S,5S,6R)-4-((2R,3R)-3-((E)-4-hydroxy-3-methylbut-2-en-1-yl)-2-methyloxiran-2-yl)-5-methoxy-1-oxaspiro[2.5]octan-6-yl((R)-1-amino-3-methyl-1-oxobutan-2-yl)carbamate) at 5 mM by LC/MS analysis. The class given is ADME. Particulars: 5000 µM. Put shortly: (§1)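 Liver microsomes (pooled male/female) in 100 mM KPO4 pH 7.4 with PPI-2458 (5 mM stock), pre-incubated 5 min at 37°C, then 10 mM NADPH added; 20 min at 37°C with shaking. Time-zero and no-NADPH controls. Quenched with CH3CN; supernatant dried and redissolved in water. Analysed by LC-MS, ESI+ full scan 300–800 amu, C18 column, 10→50% B gradient.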

Series [5] deals with Liver microsome. Nature of the series: Metabolic stability in rat liver microsomes assessed as retention time of ((3R,4S,5S,6R)-5-methoxy-4-((2R,3R)-2-methyl-3-(3-methylbut-2-en-1-yl)oxiran-2-yl)-1-oxaspiro[2.5]octan-6-yl ((R)-1-amino-3-hydroxy-3-methyl-1-oxobutan-2-yl)carbamate) at 5 mM by LC/MS analysis. Particulars: 5000 µM. The class given is ADME. Put shortly:
as §1

Series [6] can be described thus: Half life in non-Hodgkin lymphoma patient at 15 mg, po alternate days for 21 days. In kind it is ADME, organism-based. Particulars: human, in vivo. Put shortly: (§2)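 Oral PPI-2458 given every other day to lymphoma patients. Plasma sampled pre-dose and at 15 min, 30 min, 1, 2, 3, 4, 6, 8, 24 and 48 h after the first dose. Parent and metabolites were measured by LC-MS/MS after protein precipitation, evaporation and reconstitution. CL/F was computed only for parent and summed analytes. For metabolites, t1/2 is an apparent first-phase value.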

Series [7] has as its system CYP3A4 (Homo sapiens). Nature of the series: Ratio of Vmax to Km for human recombinant CYP3A4 assessed as ((3R,4S,5S,6R)-4-((2R,3R)-3-((E)-4-hydroxy-3-methylbut-2-en-1-yl)-2-methyloxiran-2-yl)-5-methoxy-1-oxaspiro[2.5]octan-6-yl((R)-1-amino-3-methyl-1-oxobutan-2-yl)carbamate) formation. Particulars: recombinant enzyme.
Series [8] deals with CYP3A4 (Homo sapiens). Nature of the series: Ratio of Vmax to Km for human recombinant CYP3A4 assessed as ((3R,4S,5S,6R)-5-methoxy-4-((2R,3R)-2-methyl-3-(3-methylbut-2-en-1-yl)oxiran-2-yl)-1-oxaspiro[2.5]octan-6-yl ((R)-1-amino-3-hydroxy-3-methyl-1-oxobutan-2-yl)carbamate) formation. Particulars: recombinant enzyme.
Series [9] has as its system CYP3A4 (Homo sapiens). Kind of series: Activity of human recombinant CYP3A4 assessed as ((3R,4S,5S,6R)-5-methoxy-4-((2R,3R)-2-methyl-3-(3-methylbut-2-en-1-yl)oxiran-2-yl)-1-oxaspiro[2.5]octan-6-yl ((R)-1-amino-3-hydroxy-3-methyl-1-oxobutan-2-yl)carbamate) formation. Particulars: recombinant enzyme.
Series [10] has as its system CYP3A5 (Homo sapiens). Kind of series: Activity of human recombinant CYP3A5 assessed as ((3R,4S,5S,6R)-4-((2R,3R)-3-(((R)-3,3-dimethyloxiran-2-yl)methyl)-2-methyloxiran-2-yl)-5-methoxy-1-oxaspiro[2.5]octan-6-yl ((R)-1-amino-3-methyl-1-oxobutan-2-yl)carbamate) formation per pmol of enzyme.
The test system of series [11] is CYP3A5 (Homo sapiens). Kind of series: Activity of human recombinant CYP3A5 assessed as ((3R,4S,5S,6R)-5-methoxy-4-((2R,3R)-2-methyl-3-(3-methylbut-2-en-1-yl)oxiran-2-yl)-1-oxaspiro[2.5]octan-6-yl ((R)-1-amino-3-hydroxy-3-methyl-1-oxobutan-2-yl)carbamate) formation. Particulars: recombinant enzyme.
Series [12] is described as follows: Cmax in non-Hodgkin lymphoma patient at 15 mg, po alternate days for 21 days. The class given is ADME, organism-based. Also on record: dose 15 mg, route oral. Particulars: human, in vivo. Put shortly:
as §2

In series [13] the test system is Rattus norvegicus. Nature of the series: Inhibition of MetAP2 level in Sprague-Dawley rat whole blood assessed as free enzyme level at 0.3 mg/kg, po by ELISA. The class given is functional, organism-based. On the set-up: dose 0.3 mg/kg. Put shortly: (§3)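 Male Sprague-Dawley rats (200-225 g, n=3 per group) were dosed once IV at 0.3 mg/kg or PO at 0.3 or 3.0 mg/kg, in 11% HPCD in water. Blood, liver, lung, thymus and pooled non-mesenteric lymph nodes were taken at ~24 h and lysed or homogenized with NP-40. Free MetAP2 was measured by ELISA and expressed as % of vehicle.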
On the technique in general: An ELISA detects its analyte on a solid surface through an enzyme-linked reagent.

Series [14] has as its system CYP3A5 (Homo sapiens). Kind of series: Activity of human recombinant CYP3A5 assessed as ((3R,4S,5S,6R)-4-((2R,3R)-3-(((R)-3,3-dimethyloxiran-2-yl)methyl)-2-methyloxiran-2-yl)-5-methoxy-1-oxaspiro[2.5]octan-6-yl ((R)-1-amino-3-methyl-1-oxobutan-2-yl)carbamate) formation. Particulars: recombinant enzyme.
Series [15] concerns the target Cytochrome P450 3A4 (Homo sapiens, UniProt P08684). Nature of the series: Inhibition of CYP3A4 activity in human liver microsomes assessed as dibenzo fluuorescene oxidation up to 40 uM. The class given is ADME.
The subject of series [16] is Liver microsome. Nature of the series: Metabolic stability in human liver microsomes assessed as retention time of ((3R,4S,5S,6R)-4-((2R,3R)-3-(((R)-3,3-dimethyloxiran-2-yl)methyl)-2-methyloxiran-2-yl)-5-methoxy-1-oxaspiro[2.5]octan-6-yl ((R)-1-amino-3-methyl-1-oxobutan-2-yl)carbamate) at 5 mM by LC/MS analysis. The class given is ADME. Particulars: 5000 µM.
Series [17] is described as follows: Apparent oral clearance in non-Hodgkin lymphoma patient at 15 mg, po alternate days for 21 days. In kind it is ADME, organism-based. Particulars: human, in vivo. Put shortly: as §2
The test system of series [18] is Rattus norvegicus. Nature of the series: Inhibition of MetAP2 level in Sprague-Dawley rat lymph nodes assessed as free enzyme level at 0.3 mg/kg, iv by ELISA. On the set-up: dose 0.3 mg/kg. In kind it is functional, organism-based. Put shortly:
as §3

Chain of Cytochrome P450 3A4 (P08684 whole entry): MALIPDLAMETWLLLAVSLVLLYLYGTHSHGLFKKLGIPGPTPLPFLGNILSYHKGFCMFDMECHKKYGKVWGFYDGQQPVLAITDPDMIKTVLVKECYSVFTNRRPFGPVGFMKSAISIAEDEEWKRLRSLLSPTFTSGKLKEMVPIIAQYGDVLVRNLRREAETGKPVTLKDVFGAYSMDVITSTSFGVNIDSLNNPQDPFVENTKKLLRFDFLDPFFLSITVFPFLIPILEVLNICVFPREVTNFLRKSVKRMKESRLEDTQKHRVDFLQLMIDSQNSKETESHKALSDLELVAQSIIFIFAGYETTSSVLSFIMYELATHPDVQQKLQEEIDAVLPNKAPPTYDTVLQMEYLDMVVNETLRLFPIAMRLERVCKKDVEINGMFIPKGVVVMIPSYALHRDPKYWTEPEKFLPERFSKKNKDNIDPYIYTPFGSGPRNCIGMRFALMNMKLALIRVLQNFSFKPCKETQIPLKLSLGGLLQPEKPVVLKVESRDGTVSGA

`CO[C@@H]1[C@H](OC(=O)N[C@@H](C(N)=O)C(C)C)CC[C@]2(CO2)[C@H]1[C@@]1(C)O[C@@H]1CC=C(C)C` [PPI-2458]: the Vmax/Km in series [1] was 0.031 µL/min; in [7], 0.09 µL/min; in series [8], 0.019 µL/min. The Drug metabolism entry in series [2], in [4], in series [5] and in series [16] was “metabolite_detected” throughout. The Km (as a rule, the concentration of substrate that gives half-maximal velocity) in series [3] stood at 26 µM; in series [9], 27 µM; in series [11] it was 17 µM; in series [14] it was 17 µM. Besides, in series [6], the half-life (as a rule, the time needed for the level to fall by half in the phase considered) was 1.6 h. The Vmax (commonly the rate approached at saturating substrate) in series [10] turned out to be 2.86 pmol/min. For the same molecule, in series [12], the peak level (Cmax) was 55 ng/mL. Also, the inhibition result in series [13] and in [18] was “Active” throughout. For the same molecule, the “inhibition (INH)” value in series [15] is reported as “Not Active”. In [17], the apparent clearance CL/F – broadly, the apparent clearance, not corrected for the fraction that reaches the circulation – was 5880 mL/min.
